Activity calls are given as the source filed them. The rule behind the calls is not given here.
Experiments:
PC-3 = experiment: Inhibition of colony formation in human PC-3 cells at 0.1 to 10 uM incubated for 2 weeks with media replacement for every 2 days by crystal violet staining based analysis; format: functional, cell-based; conditions: dose 0.1-10 µM
In short: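 PC3 cells kept 14 days with compound; compound-containing medium replenished every two days. Viable cells stained with 0.5% crystal violet.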

[1] = target: von Hippel-Lindau disease tumor suppressor/RAC-alpha serine/threonine-protein kinase (Homo sapiens) (UniProt P31749+P40337); experiment: Protac activity at VHL/AKT in human PC-3 cells assessed as reduction in total Akt level at 1 uM incubated for 24 hrs by Western blot analysis; format: cell-based
Chain of von Hippel-Lindau disease tumor suppressor/RAC-alpha serine/threonine-protein kinase (Homo sapiens) (P31749 whole entry, looked up): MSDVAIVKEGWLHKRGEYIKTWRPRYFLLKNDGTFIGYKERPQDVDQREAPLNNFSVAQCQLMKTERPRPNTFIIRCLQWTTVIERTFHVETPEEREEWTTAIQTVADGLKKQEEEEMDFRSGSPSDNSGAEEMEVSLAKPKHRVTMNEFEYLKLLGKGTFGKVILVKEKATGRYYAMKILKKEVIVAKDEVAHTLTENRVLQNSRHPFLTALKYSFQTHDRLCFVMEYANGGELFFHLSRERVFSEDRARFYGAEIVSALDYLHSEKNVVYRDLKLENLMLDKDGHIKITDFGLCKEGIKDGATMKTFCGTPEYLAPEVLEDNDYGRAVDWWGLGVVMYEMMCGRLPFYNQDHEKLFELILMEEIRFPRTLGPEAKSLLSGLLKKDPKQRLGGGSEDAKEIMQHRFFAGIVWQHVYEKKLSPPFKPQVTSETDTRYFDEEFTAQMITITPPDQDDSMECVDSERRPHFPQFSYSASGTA
Chain of von Hippel-Lindau disease tumor suppressor/RAC-alpha serine/threonine-protein kinase (Homo sapiens) (P40337 whole entry, looked up): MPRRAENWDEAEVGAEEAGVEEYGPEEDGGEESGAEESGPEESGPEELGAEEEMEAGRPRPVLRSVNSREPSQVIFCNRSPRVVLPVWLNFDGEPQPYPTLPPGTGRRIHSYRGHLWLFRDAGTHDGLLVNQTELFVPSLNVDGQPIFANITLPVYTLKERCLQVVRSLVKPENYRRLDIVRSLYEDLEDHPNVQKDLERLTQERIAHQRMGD
In short: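 Cells grown in DMEM with 10% FBS at 37 °C, 5% CO2, then exposed to compound at 1 μM for 24 h. Lysates made in 2X urea/SDS sample buffer, run on 4–12% Bis-Tris gels, transferred to PVDF, probed for total AKT overnight at 4 °C; HRP/chemiluminescence detection with β-actin as loading control.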

[2] = target: RAC-gamma serine/threonine-protein kinase (Homo sapiens, UniProt Q9Y243); experiment: Inhibition of AKT3 (unknown origin) preincubated for 20 mins followed by [33P]-ATP addition measured after 120 mins by hotspot kinase assay
Chain of RAC-gamma serine/threonine-protein kinase (Q9Y243 whole entry): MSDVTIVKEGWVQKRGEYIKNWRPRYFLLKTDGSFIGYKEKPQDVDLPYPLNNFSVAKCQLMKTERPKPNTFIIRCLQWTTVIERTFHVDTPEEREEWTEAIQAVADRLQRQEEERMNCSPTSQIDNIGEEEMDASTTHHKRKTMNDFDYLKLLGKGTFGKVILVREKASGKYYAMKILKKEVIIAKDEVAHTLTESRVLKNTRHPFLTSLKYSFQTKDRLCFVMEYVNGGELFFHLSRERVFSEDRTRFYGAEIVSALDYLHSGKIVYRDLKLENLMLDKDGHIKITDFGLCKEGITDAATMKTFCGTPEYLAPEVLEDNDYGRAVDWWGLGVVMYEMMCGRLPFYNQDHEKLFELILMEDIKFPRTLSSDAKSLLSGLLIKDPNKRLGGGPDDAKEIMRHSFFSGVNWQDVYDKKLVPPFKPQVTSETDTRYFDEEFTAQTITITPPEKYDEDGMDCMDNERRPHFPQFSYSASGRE

[3] = target: RAC-alpha serine/threonine-protein kinase (Homo sapiens, UniProt P31749); experiment: Inhibition of AKT1 (unknown origin) preincubated for 20 mins followed by [33P]-ATP addition measured after 120 mins by hotspot kinase assay
Chain of RAC-alpha serine/threonine-protein kinase (P31749 whole entry): as the sequence (P31749 whole entry, looked up) above

SW-620 = experiment: Antiproliferative activity against human SW620 cells harboring KRAS mutant assessed as inhibition of cell growth incubated for 5 days by IncuCyte live-cell imaging analysis; format: functional, cell-based; conditions: SW-620, 120 h
[4] = target: RAC-beta serine/threonine-protein kinase (Homo sapiens, UniProt P31751); experiment: Inhibition of AKT2 (unknown origin) preincubated for 20 mins followed by [33P]-ATP addition measured after 120 mins by hotspot kinase assay
Chain of RAC-beta serine/threonine-protein kinase (P31751 whole entry): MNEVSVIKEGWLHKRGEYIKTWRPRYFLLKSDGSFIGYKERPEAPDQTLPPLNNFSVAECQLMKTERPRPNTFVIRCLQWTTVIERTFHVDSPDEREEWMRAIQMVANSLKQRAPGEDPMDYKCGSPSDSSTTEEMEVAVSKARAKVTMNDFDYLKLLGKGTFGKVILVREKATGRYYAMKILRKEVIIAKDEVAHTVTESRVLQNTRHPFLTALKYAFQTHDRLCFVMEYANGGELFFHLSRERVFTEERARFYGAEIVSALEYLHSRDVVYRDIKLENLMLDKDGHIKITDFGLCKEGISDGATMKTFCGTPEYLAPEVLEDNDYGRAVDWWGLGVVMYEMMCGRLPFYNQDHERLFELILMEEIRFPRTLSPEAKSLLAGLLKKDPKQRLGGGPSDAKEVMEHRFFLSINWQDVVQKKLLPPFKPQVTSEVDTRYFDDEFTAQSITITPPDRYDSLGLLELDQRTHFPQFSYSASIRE

SMILES | Activity [1] | also measured
Cc1ncsc1-c1ccc(CNC(=O)[C@@H]2C[C@@H](O)CN2C(=O)[C@@H](NC(=O)CCCCCCCCC(=O)NCCc2cccc(-c3ccc4nc(-c5cccnc5N)n(-c5ccc(C6(N)CCC6)cc5)c4n3)c2)C(C)(C)C)cc1 | Active | inhibition (PC-3): Active
Cc1ncsc1-c1ccc(CNC(=O)[C@@H]2C[C@@H](O)CN2C(=O)[C@@H](NC(=O)COCCNC(=O)CCc2cccc(-c3ccc4nc(-c5cccnc5N)n(-c5ccc(C6(N)CCC6)cc5)c4n3)c2)C(C)(C)C)cc1 | Active | 
Cc1ncsc1-c1ccc(CNC(=O)[C@@H]2C[C@@H](O)CN2C(=O)[C@@H](NC(=O)CCCCCCCCCCNC(=O)CCc2cccc(-c3ccc4nc(-c5cccnc5N)n(-c5ccc(C6(N)CCC6)cc5)c4n3)c2)C(C)(C)C)cc1 | Active | inhibition (PC-3): Active
Cc1ncsc1-c1ccc(CNC(=O)[C@@H]2C[C@@H](O)CN2C(=O)[C@@H](NC(=O)COCCOCCOCCNC(=O)CCc2cccc(-c3ccc4nc(-c5cccnc5N)n(-c5ccc(C6(N)CCC6)cc5)c4n3)c2)C(C)(C)C)cc1 | Active | 
Cc1ncsc1-c1ccc(CNC(=O)[C@@H]2C[C@@H](O)CN2C(=O)[C@@H](NC(=O)CCOCCOCCOCCOCCOCCC(=O)NCCc2cccc(-c3ccc4nc(-c5cccnc5N)n(-c5ccc(C6(N)CCC6)cc5)c4n3)c2)C(C)(C)C)cc1 | Active | 
Cc1ncsc1-c1ccc(CNC(=O)[C@@H]2C[C@@H](O)CN2C(=O)[C@@H](NC(=O)COCC(=O)NCCc2cccc(-c3ccc4nc(-c5cccnc5N)n(-c5ccc(C6(N)CCC6)cc5)c4n3)c2)C(C)(C)C)cc1 | Active | 
Cc1ncsc1-c1ccc(CNC(=O)[C@@H]2C[C@@H](O)CN2C(=O)[C@@H](NC(=O)CCOCCC(=O)NCCc2cccc(-c3ccc4nc(-c5cccnc5N)n(-c5ccc(C6(N)CCC6)cc5)c4n3)c2)C(C)(C)C)cc1 | Active | 
Cc1ncsc1-c1ccc(CNC(=O)[C@@H]2C[C@@H](O)CN2C(=O)[C@@H](NC(=O)COCCOCCOCCOCCOCC(=O)NCCc2cccc(-c3ccc4nc(-c5cccnc5N)n(-c5ccc(C6(N)CCC6)cc5)c4n3)c2)C(C)(C)C)cc1 | Active | 
Cc1ncsc1-c1ccc(CNC(=O)[C@@H]2C[C@@H](O)CN2C(=O)[C@@H](NC(=O)CCCCCCCNC(=O)CCc2cccc(-c3ccc4nc(-c5cccnc5N)n(-c5ccc(C6(N)CCC6)cc5)c4n3)c2)C(C)(C)C)cc1 | Active | 
Cc1ncsc1-c1ccc(CNC(=O)[C@@H]2C[C@@H](O)CN2C(=O)[C@@H](NC(=O)COCCOCCNC(=O)CCc2cccc(-c3ccc4nc(-c5cccnc5N)n(-c5ccc(C6(N)CCC6)cc5)c4n3)c2)C(C)(C)C)cc1 | Active | 
Cc1ncsc1-c1ccc(CNC(=O)[C@@H]2C[C@@H](O)CN2C(=O)[C@@H](NC(=O)CCCCCCCCCNC(=O)CCc2cccc(-c3ccc4nc(-c5cccnc5N)n(-c5ccc(C6(N)CCC6)cc5)c4n3)c2)C(C)(C)C)cc1 | Active | 
Cc1ncsc1-c1ccc([C@H](C)NC(=O)[C@H]2C[C@H](OCc3ccccc3)CN2C(=O)[C@@H](NC(=O)CCCCCCCCCCNC(=O)CCc2cccc(-c3ccc4nc(-c5cccnc5N)n(-c5ccc(C6(N)CCC6)cc5)c4n3)c2)C(C)(C)C)cc1 |  | IC50 [2]: 1800 nM; IC50 [3]: 1200 nM; IC50 (SW-620): > 10000 nM; IC50 [4]: 558 nM
Cc1ncsc1-c1ccc(CNC(=O)[C@@H]2C[C@@H](O)CN2C(=O)[C@@H](NC(=O)CCOCCOCCNC(=O)CCc2cccc(-c3ccc4nc(-c5cccnc5N)n(-c5ccc(C6(N)CCC6)cc5)c4n3)c2)C(C)(C)C)cc1 | Active | 
Cc1ncsc1-c1ccc(CNC(=O)[C@@H]2C[C@@H](O)CN2C(=O)[C@@H](NC(=O)CCCCCCCC(=O)NCCc2cccc(-c3ccc4nc(-c5cccnc5N)n(-c5ccc(C6(N)CCC6)cc5)c4n3)c2)C(C)(C)C)cc1 | Active | 
Cc1ncsc1-c1ccc(CNC(=O)[C@@H]2C[C@@H](O)CN2C(=O)[C@@H](NC(=O)CCOCCNC(=O)CCc2cccc(-c3ccc4nc(-c5cccnc5N)n(-c5ccc(C6(N)CCC6)cc5)c4n3)c2)C(C)(C)C)cc1 | Active | 
Cc1ncsc1-c1ccc([C@H](C)NC(=O)[C@H]2C[C@H](O)CN2C(=O)[C@@H](NC(=O)CCCCCCCCCCNC(=O)CCc2cccc(-c3ccc4nc(-c5cccnc5N)n(-c5ccc(C6(N)CCC6)cc5)c4n3)c2)C(C)(C)C)cc1 |  | IC50 [2]: 407 nM; IC50 [3]: 684 nM; IC50 [4]: 86 nM
Cc1ncsc1-c1ccc(CNC(=O)[C@@H]2C[C@@H](O)CN2C(=O)[C@@H](NC(=O)CCCCCCCCCC(=O)NCCc2cccc(-c3ccc4nc(-c5cccnc5N)n(-c5ccc(C6(N)CCC6)cc5)c4n3)c2)C(C)(C)C)cc1 | Active | inhibition (PC-3): Active
Cc1ncsc1-c1ccc(CNC(=O)[C@@H]2C[C@@H](O)CN2C(=O)[C@@H](NC(=O)CCCCCCCCNC(=O)CCc2cccc(-c3ccc4nc(-c5cccnc5N)n(-c5ccc(C6(N)CCC6)cc5)c4n3)c2)C(C)(C)C)cc1 | Active | 
